Assay results pooled from the literature.
Cell line: HEK293
Observed: cell growth or viability

`CCn1cc(C(=O)NCCNCCO)c(=O)c2cc(OC)c(OCc3cc(F)cc(F)c3)cc21` has a CC50 of over 32 µg/mL (resazurin; 20 h).
The CC50 of `C[C@@H](c1cc(Cl)cc(Cl)c1)N(C)c1ncc2c(N)nc(N)nc2n1` is reported as 31.2 µM (MTT; 24 h).
`Cc1c2ccncc2c(C)c2c1[nH]c1ccc(OCCN(C)C)cc12` gave an IC50 of 3.16 µM (MTS).
`Cc1ccc2oc(-c3cc(NC(=O)Cc4ccccc4)ccc3Cl)nc2c1` has a CC50 of over 400 µM (MTT; 24 h).
With `CC1c2cc(c(O)cc2O)C(C)c2cc(c(O)cc2O)C(C)c2cc(c(O)cc2O)C(C)c2cc1c(O)cc2O` (stereo not drawn) the CC50 was 21.2 µM (ATP luminescence; 24 h).
`CC(C)(O)c1coc(S(=O)(=O)NC(=O)Nc2c3c(cc4c2CCC4)CCC3)c1` gave a viability of 95.2% (MTT; 10 µM; 4 h).
`CO[C@H]1C[C@@H](C[C@H](C)[C@H]2CC(=O)[C@@H](C)/C=C(\C)[C@H](O)[C@H](OC)C(=O)[C@@H](C)C[C@@H](C)/C=C/C=C/C=C(\C)[C@H](OC)C[C@H]3CC[C@H](C)[C@](O)(O3)C(=O)C(=O)N3CCCC[C@@H]3C(=O)O2)CC[C@@H]1OCCO` (racemic) gave a CC50 of 63.7 µM (MTT; 24 h).
For `O=P(O)(O)c1cc2c(O)c(c1)Cc1cc(P(=O)(O)O)cc(c1O)Cc1cc(P(=O)(O)O)cc(c1O)Cc1cc(P(=O)(O)O)cc(c1O)Cc1cc(P(=O)(O)O)cc(c1O)Cc1cc(P(=O)(O)O)cc(c1O)Cc1cc(P(=O)(O)O)cc(c1O)Cc1cc(P(=O)(O)O)cc(c1O)C2`, the CC50 was 608 µM (MTT; 24 h).
With `CC/C(=C(\c1ccccc1)c1ccc(OCCN(C)C)cc1)c1ccccc1` the CC50 was 9 µg/mL (resazurin; 20 h).
